The list is not random: actives were taken first. Their share in the collection is about 1.9%.
CHRM5 antagonist – human M5 muscarinic receptor antagonists, primary screen, CHO cells, Fluo-8 calcium fluorescence | inhibition, % at 3 µM | 0.59% of 360,000 active | AID 624040, 2012 | CHO-hM5 cells, ACh EC80 | Muscarinic acetylcholine receptor M5 (Homo sapiens), P08912;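 active = inhibition above a per-plate cutoff, the mean of that plate's test compounds plus 3 SD, cut at about 27% in these data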
Target sequence (P08912 whole entry, looked up): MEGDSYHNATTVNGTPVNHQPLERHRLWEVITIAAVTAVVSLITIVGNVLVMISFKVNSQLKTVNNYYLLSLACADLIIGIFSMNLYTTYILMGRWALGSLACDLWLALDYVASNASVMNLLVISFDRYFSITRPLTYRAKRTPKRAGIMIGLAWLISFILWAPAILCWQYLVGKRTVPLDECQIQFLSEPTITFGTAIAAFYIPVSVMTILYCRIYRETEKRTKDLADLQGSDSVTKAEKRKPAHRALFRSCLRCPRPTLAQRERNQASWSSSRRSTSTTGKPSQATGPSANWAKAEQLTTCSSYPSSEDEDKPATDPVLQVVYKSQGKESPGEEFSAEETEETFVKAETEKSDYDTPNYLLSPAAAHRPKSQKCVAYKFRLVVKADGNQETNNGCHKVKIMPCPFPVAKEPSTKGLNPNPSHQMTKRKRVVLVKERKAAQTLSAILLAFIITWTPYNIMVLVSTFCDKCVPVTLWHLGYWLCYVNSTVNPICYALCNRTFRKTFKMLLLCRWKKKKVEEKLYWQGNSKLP
M4 PAM – human M4 muscarinic receptor positive allosteric modulators, primary screen, CHO-K1 cells, Fluo-8 calcium fluorescence; Muscarinic acetylcholine receptor M4 (Homo sapiens), P08173; CHO-K1 hM4/Gqi5, ACh EC20; 0% = ACh EC20, 100% = maximal ACh; activation, % at 3 µM; 0.4% of 360,000 active;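 active = activation above its plate's cutoff, the mean activation of sample wells plus 3 SD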
CHRM5 PAM – human M5 muscarinic receptor positive allosteric modulators, primary screen, CHO-K1 cells, Fluo-8 calcium fluorescence | AID 624038, 2012 | 0.3% of 360,000 active | Muscarinic acetylcholine receptor M5 (Homo sapiens), P08912 | activation, % at 3 µM | CHO-K1 hM5, ACh EC20 PAM; 0% = ACh EC20, 100% = ACh EC100;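 active = activation above the run cutoff, the mean activation of all test compounds plus 3 SD, cut at about 18% in these data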
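Measured by: Fluo-8 calcium fluorescence; material: human M5 receptor in CHO-K1 cells; schedule: Post-acetylcholine fluorescence recording 140 s; benchmarks: low control EC20 acetylcholine (0%), high control EC100 acetylcholine (100%); read-out: Max/basal fluorescence ratio as % of EC20–EC100 ACh window; compound: single dose, 3 µM nominal final test concentration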
CHRM4 agonist – human M4 muscarinic receptor agonists, primary screen, CHO-K1 cells, Fluo-8 calcium fluorescence; Muscarinic acetylcholine receptor M4 (Homo sapiens), P08173; CHO-K1 hM4/Gqi5; vehicle 0%, full acetylcholine response 100%; activation, % at 3 µM; 0.14% of 360,000 active; AID 624127, 2012;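 active = activation above the run mean over all test wells plus 3 SD, cut at about 32% in these data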;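 also: peak over basal fluorescence ratio per well then scaled between controls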
CHRM4 antagonist – human M4 muscarinic receptor antagonists, primary screen, CHO cells, Fluo-8 calcium fluorescence. inhibition, % at 3 µM. AID 624125, 2012. CHO-hM4 cells, ACh EC80. 0.73% of 360,000 active;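 active = inhibition above its plate's cutoff, the mean inhibition of sample wells plus 3 SD, cut at about 27% in these data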
CHRM5 agonist – human M5 muscarinic receptor agonists, primary screen, CHO-K1 cells, Fluo-8 calcium fluorescence; Muscarinic acetylcholine receptor M5 (Homo sapiens), P08912; CHO-K1 hM5 cells; 0% DMSO wells, 100% maximal acetylcholine response; activation, % at 3 µM; 0.19% of 360,000 active;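 active = activation above the run's mean over test compounds plus 3 SD, cut at about 23% in these data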;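 also: signal is peak over basal fluorescence ratio across the kinetic read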
A number is an active result.

Results for CC(CCc1ccc(O)cc1)N1CCC(Oc2ccc(C(=O)N3CCCC3)cc2)CC1 (stereo not drawn) ?
CHRM5 antagonist: inactive; M4 PAM: inactive; CHRM5 PAM: inactive; CHRM4 agonist: inactive; CHRM4 antagonist: inactive; CHRM5 agonist: inactive

How did O=C(NCC(=O)c1ccccc1)OCc1ccc([N+](=O)[O-])cc1 do in these assays?
CHRM5 antagonist: inactive; M4 PAM: inactive; CHRM5 PAM: inactive; CHRM4 agonist: inactive; CHRM4 antagonist: inactive; CHRM5 agonist: inactive

What do the screens show for `CCN(CC)CCN(C(=O)c1ccc([N+](=O)[O-])cc1)c1nc2ccc(OC)cc2s1`?
CHRM5 antagonist: inactive; M4 PAM: 32; CHRM5 PAM: inactive; CHRM4 agonist: inactive; CHRM4 antagonist: inactive; CHRM5 agonist: inactive

How did CCOC(=O)[C@]12CCC=C1N(Cc1cccc3ccccc13)C(=O)[C@H](CC(=O)NCCc1ccccc1OC)C2 do in these assays?
CHRM5 antagonist: inactive; M4 PAM: inactive; CHRM5 PAM: inactive; CHRM4 agonist: inactive; CHRM4 antagonist: inactive; CHRM5 agonist: inactive

What do the screens show for `COC(=O)C1=C(N)Oc2cc(C)n(C)c(=O)c2C1c1ccc(Cl)c(Cl)c1` (stereo not drawn)?
CHRM5 antagonist: inactive; M4 PAM: inactive; CHRM5 PAM: inactive; CHRM4 agonist: inactive; CHRM4 antagonist: inactive; CHRM5 agonist: inactive

Results for O=c1[nH]c(C2CCN(S(=O)(=O)c3ccccc3)CC2)nc2c1nnn2Cc1ccc2c(c1)OCCO2 ?
CHRM5 antagonist: inactive; M4 PAM: inactive; CHRM5 PAM: inactive; CHRM4 agonist: inactive; CHRM4 antagonist: 95.1; CHRM5 agonist: inactive

How did O=C(Nc1ccccc1OC(F)F)c1ccc(F)cc1 do in these assays?
CHRM5 antagonist: inactive; M4 PAM: inactive; CHRM5 PAM: 24; CHRM4 agonist: inactive; CHRM4 antagonist: inactive; CHRM5 agonist: inactive

What do the screens show for `Cn1c(=O)c(C(=O)COc2ccc(C#N)cc2)c(N)n(Cc2ccccc2)c1=O`?
CHRM5 antagonist: inactive; M4 PAM: inactive; CHRM5 PAM: inactive; CHRM4 agonist: inactive; CHRM4 antagonist: inactive; CHRM5 agonist: 38

Results for Cc1c(C(=O)N/N=C/c2cccnc2)nnn1-c1nonc1N ?
CHRM5 antagonist: inactive; M4 PAM: inactive; CHRM5 PAM: inactive; CHRM4 agonist: inactive; CHRM4 antagonist: inactive; CHRM5 agonist: inactive

What do the screens show for `CC(Oc1ccc(F)cc1)C(=O)Nc1ccc(S(=O)(=O)NC2=NCCCCC2)cc1` (stereo not drawn)?
CHRM5 antagonist: inactive; M4 PAM: inactive; CHRM5 PAM: inactive; CHRM4 agonist: inactive; CHRM4 antagonist: inactive; CHRM5 agonist: inactive

Results for COc1ccc(CNC(=O)COc2cc3c(c4oc(=O)cc(C)c24)CCC(C)(C)O3)c(OC)c1 ?
CHRM5 antagonist: inactive; M4 PAM: inactive; CHRM5 PAM: inactive; CHRM4 agonist: inactive; CHRM4 antagonist: inactive; CHRM5 agonist: inactive

Results for NC(=O)c1nc(C(=O)N2CCN(c3ccccc3)CC2)c2ccccc2n1 ?
CHRM5 antagonist: inactive; M4 PAM: inactive; CHRM5 PAM: 20.0; CHRM4 agonist: inactive; CHRM4 antagonist: inactive; CHRM5 agonist: inactive

What do the screens show for `CCc1nnc(NC(=O)CCN2C(=O)/C(=C/c3cc(OC)c(OC)c(OC)c3)SC2=S)s1`?
CHRM5 antagonist: inactive; M4 PAM: 15.0; CHRM5 PAM: inactive; CHRM4 agonist: inactive; CHRM4 antagonist: inactive; CHRM5 agonist: inactive

How did O=C(NC(=O)c1ccccc1)Nc1cccc(S(=O)(=O)N2CCCCC2)c1 do in these assays?
CHRM5 antagonist: inactive; M4 PAM: inactive; CHRM5 PAM: inactive; CHRM4 agonist: inactive; CHRM4 antagonist: inactive; CHRM5 agonist: inactive

What do the screens show for `CCOC(=O)c1ccc(NC(=S)NCC(O)c2ccccc2)cc1` (stereo not drawn)?
CHRM5 antagonist: 38; M4 PAM: inactive; CHRM5 PAM: inactive; CHRM4 agonist: inactive; CHRM4 antagonist: inactive; CHRM5 agonist: inactive

How did O=C(CSc1nc2ccccc2c(=O)[nH]1)c1ccccc1 do in these assays?
CHRM5 antagonist: inactive; M4 PAM: inactive; CHRM5 PAM: inactive; CHRM4 agonist: inactive; CHRM4 antagonist: inactive; CHRM5 agonist: inactive

How did COc1ccc(CN(CCC(c2ccc(F)cc2)C2CCOC(C)(C)C2)C(=O)c2ccco2)cc1 (stereo not drawn) do in these assays?
CHRM5 antagonist: 36.2; M4 PAM: inactive; CHRM5 PAM: inactive; CHRM4 agonist: inactive; CHRM4 antagonist: 30.0; CHRM5 agonist: inactive

What do the screens show for `CCOc1ccc2nc(NC(=O)Nc3ccccc3)sc2c1`?
CHRM5 antagonist: inactive; M4 PAM: inactive; CHRM5 PAM: inactive; CHRM4 agonist: inactive; CHRM4 antagonist: inactive; CHRM5 agonist: inactive

What do the screens show for `O=C(Nc1nc(-c2ccccc2)c(-c2ccccc2)o1)c1ccc(F)cc1`?
CHRM5 antagonist: inactive; M4 PAM: inactive; CHRM5 PAM: 34; CHRM4 agonist: inactive; CHRM4 antagonist: inactive; CHRM5 agonist: inactive

Results for CC(=O)Nc1csc2ccccc12 ?
CHRM5 antagonist: inactive; M4 PAM: inactive; CHRM5 PAM: inactive; CHRM4 agonist: inactive; CHRM4 antagonist: inactive; CHRM5 agonist: inactive

Results for O=C(CN1CCN(c2ccccc2F)CC1)c1c[nH]c2ccccc12 ?
CHRM5 antagonist: inactive; M4 PAM: inactive; CHRM5 PAM: 20.5; CHRM4 agonist: inactive; CHRM4 antagonist: inactive; CHRM5 agonist: inactive

Results for Cc1ccnn1CC(=O)N/N=C/c1ccc2c(c1)OCO2 ?
CHRM5 antagonist: inactive; M4 PAM: inactive; CHRM5 PAM: inactive; CHRM4 agonist: inactive; CHRM4 antagonist: inactive; CHRM5 agonist: inactive

How did CCOc1ccc(NC(=O)CSc2nnc(C)n2CC)cc1 do in these assays?
CHRM5 antagonist: inactive; M4 PAM: inactive; CHRM5 PAM: inactive; CHRM4 agonist: inactive; CHRM4 antagonist: inactive; CHRM5 agonist: inactive

Results for CCOC(=O)C1C(=O)C=C(c2ccc(C)cc2)CC1c1ccccc1 (stereo not drawn) ?
CHRM5 antagonist: inactive; M4 PAM: inactive; CHRM5 PAM: inactive; CHRM4 agonist: inactive; CHRM4 antagonist: inactive; CHRM5 agonist: inactive

What do the screens show for `c1ccc2c(c1)OCC(CNCC1COc3ccccc3O1)O2` (stereo not drawn)?
CHRM5 antagonist: inactive; M4 PAM: inactive; CHRM5 PAM: inactive; CHRM4 agonist: inactive; CHRM4 antagonist: inactive; CHRM5 agonist: inactive

How did O=C(CSc1nnc(COc2cccc3cccnc23)o1)N1CCc2ccccc21 do in these assays?
CHRM5 antagonist: 28; M4 PAM: inactive; CHRM5 PAM: inactive; CHRM4 agonist: inactive; CHRM4 antagonist: inactive; CHRM5 agonist: inactive

How did Cc1cc(C(=O)CSc2nc3ccccc3c(=O)[nH]2)c(C)n1CC1CCCO1 (stereo not drawn) do in these assays?
CHRM5 antagonist: 36; M4 PAM: inactive; CHRM5 PAM: inactive; CHRM4 agonist: inactive; CHRM4 antagonist: 27; CHRM5 agonist: inactive
